The source of these data is ChEMBL document CHEMBL4118079, “Discovery of novel naphthoquinone derivatives as inhibitors of the tumor cell specific M2 isoform of pyruvate kinase” (Eur J Med Chem, 2017).

Each structure is given as a SMILES string.

Usually IC50 stands for the concentration that inhibits the measured activity by half.

For data set [1], the target named is T1, Pyruvate kinase PKM (Homo sapiens, UniProt P14618). Description: Inhibition of recombinant human N-terminal His-tagged PKM2 expressed in Escherichia coli BL21 preincubated for 15 mins followed by PEP/NADH addition measured at 30 secs interval for 3 to 6 mins by fluorescent PK-LDH assay. The method, boiled down:
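Human PKM2 with an N-terminal His tag, expressed in E. coli BL21 and Ni-agarose purified. Enzyme and compound preincubated 15 min in 50 mM Tris–HCl pH 7.5, 10 mM KCl, 5 mM MgCl2. NADH fluorescence read kinetically every 30 s for 3–6 min. IC50.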
Target sequence in this assay (P14618 2-531 limits assumed): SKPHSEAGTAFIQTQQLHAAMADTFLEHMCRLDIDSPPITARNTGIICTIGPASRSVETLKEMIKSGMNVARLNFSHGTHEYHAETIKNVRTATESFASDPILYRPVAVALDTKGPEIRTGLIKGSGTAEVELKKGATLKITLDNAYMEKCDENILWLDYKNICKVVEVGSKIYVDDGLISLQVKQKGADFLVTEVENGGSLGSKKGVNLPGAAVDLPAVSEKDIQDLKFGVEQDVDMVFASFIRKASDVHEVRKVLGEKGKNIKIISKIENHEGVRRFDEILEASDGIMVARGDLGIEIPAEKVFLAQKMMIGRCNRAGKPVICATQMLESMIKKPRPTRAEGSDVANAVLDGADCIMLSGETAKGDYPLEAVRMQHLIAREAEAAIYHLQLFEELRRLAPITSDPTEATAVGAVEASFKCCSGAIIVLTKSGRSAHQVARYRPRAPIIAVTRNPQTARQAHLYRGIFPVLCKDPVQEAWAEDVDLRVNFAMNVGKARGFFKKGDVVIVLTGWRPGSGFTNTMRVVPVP

Data set [2] has as its target T1, Pyruvate kinase PKM. Description: Inhibition of recombinant human N-terminal His-tagged PKM1 expressed in Escherichia coli BL21 preincubated for 15 mins followed by PEP/NADH addition measured at 30 secs interval for 3 to 6 mins by fluorescent PK-LDH assay. The method, boiled down: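 Human PKM1 with an N-terminal His tag, expressed in E. coli BL21 and Ni-agarose purified. Activity measured by PK–LDH coupling, with pyruvate formation tracked as NADH depletion by fluorescence in kinetic mode. IC50.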
Target sequence in this assay (P14618 whole entry): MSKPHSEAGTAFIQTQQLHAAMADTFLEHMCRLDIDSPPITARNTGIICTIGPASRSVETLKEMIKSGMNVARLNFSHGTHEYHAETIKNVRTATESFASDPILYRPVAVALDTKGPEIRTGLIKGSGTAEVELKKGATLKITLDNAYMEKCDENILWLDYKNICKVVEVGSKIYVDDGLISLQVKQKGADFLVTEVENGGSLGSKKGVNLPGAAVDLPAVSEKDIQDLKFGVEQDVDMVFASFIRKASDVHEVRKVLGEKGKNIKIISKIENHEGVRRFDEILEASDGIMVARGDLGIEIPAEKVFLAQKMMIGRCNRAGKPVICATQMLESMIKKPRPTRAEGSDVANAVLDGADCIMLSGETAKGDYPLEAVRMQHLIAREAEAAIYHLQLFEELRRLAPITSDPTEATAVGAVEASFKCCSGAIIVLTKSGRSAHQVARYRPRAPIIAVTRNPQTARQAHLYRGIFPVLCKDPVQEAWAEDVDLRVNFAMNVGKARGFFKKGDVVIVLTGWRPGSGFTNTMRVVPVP

For data set [3], the species on record is Homo sapiens. Description: Selectivity ratio of IC50 for recombinant human N-terminal His-tagged PKM1 expressed in Escherichia coli BL21 to IC50 for recombinant human N-terminal His-tagged PKM2 expressed in Escherichia coli BL21.
In data set [4] the target is Pyruvate kinase PKLR (Homo sapiens, UniProt P30613). Kind of data set: Inhibition of recombinant human N-terminal His-tagged PKL expressed in Escherichia coli preincubated for 15 mins followed by PEP/NADH addition measured at 30 secs interval for 3 to 6 mins by fluorescent PK-LDH assay.
The species named for data set [5] is Homo sapiens. Description: Selectivity ratio of IC50 for recombinant human N-terminal His-tagged PKL expressed in Escherichia coli to IC50 for recombinant human N-terminal His-tagged PKM2 expressed in Escherichia coli BL21.
Data set [6] has as its system HCT-116. Description: Antiproliferative activity against human HCT116 cells after 48 hrs by MTS assay. It counts as functional, cell-based. The following applies: HCT-116, 48 h. The method, boiled down:
(§1)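 Cells kept in RPMI 1640 with 9% FBS at 37°C, 5% CO2. 5000 cells/well seeded, left 12 h, then exposed to a range of compound concentrations or DMSO (negative control) for 48 h. MTS added, 3 h at 37°C, absorbance read at 490 nm. IC50 ± SD.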
(In general: Tetrazolium dyes change colour on reduction, which living cells bring about.)

The subject of data set [7] is HeLa. Kind of data set: Antiproliferative activity against human HeLa cells after 48 hrs by MTS assay. It counts as functional, cell-based. The method, boiled down:
as §1

Data set [8] deals with NCI-H1299. Description: Antiproliferative activity against human NCI-H1299 cells after 48 hrs by MTS assay. The following applies: NCI-H1299, 48 h. It counts as functional, cell-based. The method, boiled down: as §1
The subject of data set [9] is NCI-H1299. Kind of data set: Antiproliferative activity against human NCI-H1299 cells after 48 hrs in presence of PKM2 activator FBP by MTS assay. It counts as functional, cell-based. The following applies: NCI-H1299, 48 h. The method, boiled down: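 H1299 cells in RPMI 1640 with 9% FBS at 37°C, 5% CO2. 5000 cells/well, 12 h attachment, then 48 h treatment at graded concentrations with FBP (100 µM) added. MTS read-out (3 h, 37°C, A490). IC50 ± SD.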

Data set [10] deals with BEAS-2B. Kind of data set: Cytotoxicity against human BEAS2B cells assessed as reduction in cell viability after 48 hrs by MTS assay. It counts as cell-based. The method, boiled down:
as §1

Data set [11] can be described thus: Selectivity index, ratio of IC50 for human BEAS2B cells to IC50 for human NCI-H1299 cells. The following applies: BEAS2B cells and NCI-H1299 cells, read-out: Ratio IC50. It counts as toxicity.
The test system of data set [12] is HCT-116. Description: Antiproliferative activity against human HCT116 cells assessed as cell viability at 0.078 uM after 48 hrs by MTS assay relative to control. It counts as functional. The following applies: HCT-116, 48 h, read-out: Activity.
Data set [13] deals with HCT-116. Description: Antiproliferative activity against human HCT116 cells assessed as cell viability at 0.156 uM after 48 hrs by MTS assay relative to control. It counts as functional. The following applies: HCT-116, 48 h, read-out: Activity.
Data set [14] deals with HCT-116. Kind of data set: Antiproliferative activity against human HCT116 cells assessed as cell viability at 0.313 uM after 48 hrs by MTS assay relative to control. It counts as functional. The following applies: HCT-116, 48 h, read-out: Activity.
Data set [15] concerns HCT-116. Description: Antiproliferative activity against human HCT116 cells assessed as cell viability at 0.625 uM after 48 hrs by MTS assay relative to control. The following applies: HCT-116, 48 h, read-out: Activity. It counts as functional.
The test system of data set [16] is HeLa. Description: Antiproliferative activity against human HeLa cells assessed as cell viability at 0.078 uM after 48 hrs by MTS assay relative to control. It counts as functional. The following applies: read-out: Activity.
Data set [17] relates to HeLa. Kind of data set: Antiproliferative activity against human HeLa cells assessed as cell viability at 0.156 uM after 48 hrs by MTS assay relative to control. It counts as functional. The following applies: read-out: Activity.
Data set [18] has as its system HeLa. Kind of data set: Antiproliferative activity against human HeLa cells assessed as cell viability at 0.313 uM after 48 hrs by MTS assay relative to control. The following applies: read-out: Activity. It counts as functional.
Data set [19] deals with HeLa. Description: Antiproliferative activity against human HeLa cells assessed as cell viability at 0.625 uM after 48 hrs by MTS assay relative to control. The following applies: read-out: Activity. It counts as functional.

Sequence of Pyruvate kinase PKLR (P30613 whole entry): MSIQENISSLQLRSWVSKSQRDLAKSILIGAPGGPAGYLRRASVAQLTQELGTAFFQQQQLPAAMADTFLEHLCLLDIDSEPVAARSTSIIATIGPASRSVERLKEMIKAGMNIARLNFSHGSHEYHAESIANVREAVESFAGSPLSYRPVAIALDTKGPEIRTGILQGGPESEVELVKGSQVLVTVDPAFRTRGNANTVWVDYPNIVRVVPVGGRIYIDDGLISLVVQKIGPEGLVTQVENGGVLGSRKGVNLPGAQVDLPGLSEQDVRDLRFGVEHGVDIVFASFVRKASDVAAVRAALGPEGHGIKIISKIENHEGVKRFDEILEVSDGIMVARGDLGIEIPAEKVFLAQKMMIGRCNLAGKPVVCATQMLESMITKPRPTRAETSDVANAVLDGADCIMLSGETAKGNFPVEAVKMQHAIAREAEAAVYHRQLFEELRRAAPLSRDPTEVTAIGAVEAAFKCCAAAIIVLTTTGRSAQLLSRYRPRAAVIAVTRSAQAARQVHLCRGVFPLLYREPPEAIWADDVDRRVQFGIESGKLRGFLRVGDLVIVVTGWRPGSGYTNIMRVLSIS

`CC1=C(CSC(=S)N2CCCCC2)C(=O)c2ccccc2C1=O`: the inhibition result in data set [1] was “Dose-dependent effect”. For the same molecule, the IC50 in data set [2] was determined as 16700 nM; in [4], 8200 nM; in data set [6], 180 nM; in data set [7], 290 nM; in data set [8], 1560 nM; in data set [9], 2010 nM. The IC50 in [10] worked out at 18500 nM. Also, the Ratio IC50 came to 5.7 in data set [3] and 2.8 in data set [5]. The selectivity ratio in [11] is 11.8. In addition, the viability at 0.078 µM in [12] turned out to be 92.5%; in data set [16], 99%. The viability at 0.156 µM in data set [13] came out at 62.3%; in data set [17], 95.8%. Also, the viability at 0.313 µM worked out at 20.7% in data set [14] and 21.1% in data set [18]. Besides, the viability at 0.625 µM in data set [15] is 6.9%; in [19], 4.8%.
